From ChEMBL document CHEMBL5532699, “Design, docking optimization, and evaluation of biotin-PEG4-1,8-naphthalimide as a potent and safe antitumor agent with dual targeting of ferroptosis and DNA” (RSC Med Chem, 2024)
Activity calls are given as the source filed them. No cut-off for these calls is given here.

Key:
[1] = Cytotoxicity against HUVEC cells incubated for 48 hrs by MTT assay; assay type: toxicity, cell-based; settings: human
How it was run: (§1)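 Monolayer cells in DMEM with 10% FBS, penicillin and streptomycin, 37°C, 5% CO2. Exponentially growing cells were seeded in 96-well plates and exposed to compound for 48 h. MTT was then added for 4 h at 37°C. Medium was removed, formazan dissolved in DMSO, and OD read at 490 nm. Each plate had five replicate wells, and assays were repeated three times per line.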

MGC-803 [2] = assay: Induction of cell cycle arrest at S phase in human MGC-803 cells assessed as increase in P21 protein expression level at 25 to 50 uM incubated for 24 hrs by Western blot analysis; assay type: functional, cell-based; settings: dose 25-50 µM
How it was run: (§2)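 MGC-803 cells treated 25 or 50 μM for 24 h, lysed in ice-cold 1% SDS/Tris-HCl pH 7.5 buffer with EDTA, NaCl and protease inhibitors, spun 12,000g 18 min. Protein quantified by BCA; 40–50 μg resolved on 10% SDS-PAGE, transferred to PVDF, milk-blocked 2 h, primary antibody overnight, HRP secondary 1 h at RT. ECL detection with densitometry.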

U-251 [3] = assay: Antiproliferative activity against human U-251 cells incubated for 48 hrs by MTT assay; assay type: functional, cell-based; settings: U-251, 48 h; how it was run: as §1
[4] = Toxicity in nude mouse xenografted with human U-251 cells assessed as pathological changes in heart at 24 to 48 mg/kg, ip administered once every two days for 21 days by H and E staining based analysis; assay type: organism-based; settings: in vivo, 504 h, dose 24-48 mg/kg, time 21 day
How it was run: (§3)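 Nude mice carrying s.c. xenografts (1×10^6 cells, right flank) randomized at 60–80 mm³ (n = 6), dosed i.p. every 2 days in 5% v/v DMSO/saline. Major organs examined by H&E staining at 200× magnification.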

A549 = assay: Antiproliferative activity against human A549 cells incubated for 48 hrs by MTT assay; assay type: functional, cell-based; settings: A549, 48 h; how it was run: as §1
U-251 [5] = assay: Antitumor activity against human U-251 cells xenografted in nude mouse assessed as tumor inhibition ratio at 48 mg/kg, ip administered once every two days for 21 days relative to control; assay type: functional; settings: U-251, 504 h, time 21 day
How it was run: (§4)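 1×10^6 tumor cells injected s.c. into the right flank of nude mice. At mean tumor volume 60–80 mm³, animals randomized to vehicle or treatment groups (n = 6). Compound in 5% v/v DMSO/saline given i.p. every 2 days. Tumor size and weight recorded; volume = lw²/2 from length and width. Body weight tracked as the systemic toxicity index.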

[6] = Toxicity in nude mouse xenografted with human U-251 cells assessed as pathological changes in lung at 24 to 48 mg/kg, ip administered once every two days for 21 days by H and E staining based analysis; assay type: organism-based; settings: in vivo, 504 h, dose 24-48 mg/kg, time 21 day; how it was run: as §3
MGC-803 [7] = assay: Induction of cell cycle arrest in human MGC-803 cells assessed as accumulation of cells at G0/G1 phase at 100 uM incubated for 24 hrs by PI staining based flow cytometry (Rvb=59.09%); assay type: functional
MGC-803 [8] = assay: Induction of ferroptosis in human MGC-803 cells assessed as increase in intracellular lipid peroxide and ROS level by measuring increase in green fluorescence intensity at 50 uM incubated for 24 hrs by BODIPY 581/591 C11 staining based confocal microscopic analysis; assay type: functional, cell-based
MGC-803 [9] = assay: Induction of cell cycle arrest at S phase in human MGC-803 cells assessed as decrease in cyclin E1 protein expression level at 25 to 50 uM incubated for 24 hrs by Western blot analysis; assay type: functional, cell-based; settings: dose 25-50 µM; how it was run: as §2
U-251 [10] = assay: Antitumor activity against human U-251 cells xenografted in nude mouse assessed as tumor inhibition ratio at 24 mg/kg, ip administered once every two days for 21 days relative to control; assay type: functional; settings: U-251, 504 h, time 21 day; how it was run: as §4
[11] = Toxicity in nude mouse xenografted with human MGC-803 cells assessed as pathological changes in liver at 12 to 48 mg/kg, ip administered once every two days for 21 days by H and E staining based analysis; assay type: organism-based; settings: in vivo, 504 h, dose 12-48 mg/kg, time 21 day; how it was run: as §3
[12] = Cytotoxicity against HK-2 cells incubated for 48 hrs by MTT assay; assay type: toxicity, cell-based; settings: human; how it was run: as §1
MGC-803 [13] = assay: Inhibition of DNA synthesis in human MGC-803 cells at 25 to 50 uM incubated for 24 hrs by EdU staining based fluorescence microscopic analysis; assay type: functional, cell-based; settings: dose 25-50 µM
MGC-803 [14] = assay: Induction of ferroptosis in human MGC-803 cells assessed as appearance of smaller mitochondria at 5 uM incubated for 24 hrs by TEM analysis; assay type: functional, cell-based
How it was run: (§5)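 Cell samples prefixed in 3% glutaraldehyde, postfixed in 1% osmium tetroxide, dehydrated through graded acetone (30–100%), embedded in Epon812, cut into 60–90 nm ultrathin sections on copper grids, stained with uranyl acetate 10–15 min and lead citrate 1–2 min at room temperature, examined by TEM.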

[15] = test system: calf thymus DNA (Bos taurus); assay: Competitive binding affinity to calf thymus DNA in presence of propidium iodide by fluorescence intercalator displacement assay
MGC-803 [16] = assay: Induction of apoptosis in human MGC-803 cells; assay type: functional, cell-based
[17] = Toxicity in nude mouse xenografted with human MGC-803 cells assessed as effect on animal behavior at 24 to 48 mg/kg, ip administered once every two days for 21 days; assay type: organism-based; settings: in vivo, 504 h, dose 24-48 mg/kg, time 21 day; how it was run: as §4
[18] = Toxicity in nude mouse xenografted with human MGC-803 cells assessed as pathological changes in heart at 12 to 48 mg/kg, ip administered once every two days for 21 days by H and E staining based analysis; assay type: organism-based; settings: in vivo, 504 h, dose 12-48 mg/kg, time 21 day; how it was run: as §3
MGC-803 [19] = assay: Induction of cell cycle arrest in human MGC-803 cells assessed as accumulation of cells at G2/M phase at 100 uM incubated for 24 hrs by PI staining based flow cytometry (Rvb=12.91%); assay type: functional
MGC-803 [20] = assay: Induction of ferroptosis in human MGC-803 cells assessed as accumulation of intracellular ROS level by measuring increase in red fluorescence intensity at 25 to 50 uM incubated for 24 hrs by DHE staining based confocal microscopic analysis; assay type: functional, cell-based; settings: dose 25-50 µM
MGC-803 [21] = assay: Induction of ferroptosis in human MGC-803 cells assessed as appearance of ruptured mitochondria at 5 uM incubated for 24 hrs by TEM analysis; assay type: functional, cell-based; how it was run: as §5
MGC-803 [22] = assay: Induction of cell cycle arrest in human MGC-803 cells assessed as accumulation of cells at S phase at 50 uM incubated for 24 hrs by PI staining based flow cytometry (Rvb=28.00%); assay type: functional
MGC-803 [23] = assay: Induction of cell cycle arrest in human MGC-803 cells assessed as accumulation of cells at G2/M phase at 50 uM incubated for 24 hrs by PI staining based flow cytometry (Rvb=12.91%); assay type: functional
MGC-803 [24] = assay: Antiproliferative activity against human MGC-803 cells incubated for 48 hrs by MTT assay; assay type: functional, cell-based; settings: MGC-803, 48 h
How it was run: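 Cells kept as monolayers in DMEM with 10% FBS, streptomycin and penicillin, 37°C, 5% CO₂. Exponentially growing cells seeded in 96-well plates, exposed 48 h, then MTT (10 mg/mL stock) for 4 h at 37°C. Medium removed, formazan dissolved in DMSO, OD read at 490 nm. Five wells per condition; each cell line run three times.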

CN(C)CCN1C(=O)c2cccc3c(N4CCN(C(=O)CCOCCOCCOCCOCCNC(=O)CCCCC5SCC6NC(=O)NC65)CC4)ccc(c23)C1=O (stereo not given)
IC50 at 48 h [1]: > 50 µM | Activity (MGC-803 [2]): Active | IC50 (U-251 [3]): > 50 µM | Activity [4]: Non-Toxic | IC50 (A549): > 50 µM | inhibition in vivo at 48 mg/kg (U-251 [5]): 76.2% | Activity [6]: Non-Toxic | Activity (MGC-803 [7]): 39.71% | Activity (MGC-803 [8]): Active | Activity (MGC-803 [9]): Active | inhibition in vivo at 24 mg/kg (U-251 [10]): 74.8% | Activity [11]: Non-Toxic | IC50 at 48 h [12]: > 50 µM | inhibition (MGC-803 [13]): Active | Activity (MGC-803 [14]): Active | Activity [15]: Active | Activity (MGC-803 [16]): inactive | Activity [17]: Non-Toxic | Activity [18]: Non-Toxic | Activity (MGC-803 [19]): 18.57% | Activity (MGC-803 [20]): Active | Activity (MGC-803 [21]): Active | Activity (MGC-803 [22]): 40.58% | Activity (MGC-803 [23]): 26.25% | IC50 (MGC-803 [24]): > 50 µM
